Screening data: PubChem, several laboratories
In the library only some 2.7% were active in any assay of this set; here they are far more common.
ARFGAP1 inh = rat ARFGAP1 inhibition | inhibition, % at 16.5 µM | hit rate 0.26% among 360,000 | Arfgap1-stimulated ARF1 GTP hydrolysis, GDP FP detection | Q62848;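 active means inhibition above a per-plate limit, mean inhibition of low control wells plus 3 SD, cut at about 25% in these data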
Target sequence (Q62848 1-136 limits assumed): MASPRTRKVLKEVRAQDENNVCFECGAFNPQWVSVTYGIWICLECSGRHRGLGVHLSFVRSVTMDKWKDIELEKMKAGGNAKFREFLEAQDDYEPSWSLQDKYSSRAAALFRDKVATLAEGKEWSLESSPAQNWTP
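material = rat Arfgap1 catalytic domain, aa 1-136 | also added = human ARF1(Δ1-17)-GTP substrate | compound dosing = one concentration, 16.5 µM, DMSO 1.26% | times = GTP hydrolysis reaction 2 h at 25 °C | measured by = FP, GDP Alexa 633 tracer displaced from anti-GDP antibody, 620/688 nm | evaluation = percent inhibition of Arfgap1-stimulated GTP hydrolysis | replication = single well per compound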
bovine MsrA act = bovine methionine sulfoxide reductase A activation. purified bovine MsrA, absorbance read-out. hit rate 0.3% among 360,000. AID 602163. activation, % at 10.6 µM; in the data active means activation above about 7.5%
Rev-erbA mod = Rev-erb alpha (human) modulation | hit rate 0.79% among 370,000 | AID 1259318 | Rev-erbα–FITC-DNA binding, fluorescence polarization, 90 min | activity, % at 10 µM | P20393;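 active means activity above about 14%, limit read from the data; passing the limit was not always enough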
Target sequence (P20393 whole entry, looked up): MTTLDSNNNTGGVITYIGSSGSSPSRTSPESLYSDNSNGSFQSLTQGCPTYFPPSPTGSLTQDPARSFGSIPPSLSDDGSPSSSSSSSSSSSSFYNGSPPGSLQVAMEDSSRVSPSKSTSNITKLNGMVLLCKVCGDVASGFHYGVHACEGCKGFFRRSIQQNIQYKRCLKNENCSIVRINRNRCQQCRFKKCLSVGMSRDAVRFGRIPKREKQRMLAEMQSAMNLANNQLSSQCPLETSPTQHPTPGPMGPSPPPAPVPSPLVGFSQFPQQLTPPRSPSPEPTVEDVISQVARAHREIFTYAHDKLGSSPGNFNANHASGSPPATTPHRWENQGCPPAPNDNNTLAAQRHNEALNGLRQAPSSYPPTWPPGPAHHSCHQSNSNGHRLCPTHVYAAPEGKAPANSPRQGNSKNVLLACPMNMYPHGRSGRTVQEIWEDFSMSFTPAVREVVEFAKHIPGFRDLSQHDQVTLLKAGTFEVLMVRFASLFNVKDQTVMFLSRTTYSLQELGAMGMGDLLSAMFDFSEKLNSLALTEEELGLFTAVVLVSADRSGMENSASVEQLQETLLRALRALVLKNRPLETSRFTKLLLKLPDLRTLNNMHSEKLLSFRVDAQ
MsrA inhibitor = inhibits bovine methionine sulfoxide reductase A; purified bovine MsrA, absorbance read-out; inhibition, % at 15.5 µM; hit rate 0.75% among 360,000
ASAP1 GAP inh = blocks human ASAP1-stimulated Arf1 GTP hydrolysis; hit rate 0.19% among 360,000; inhibition, % at 16.5 µM; Q9ULH1; GDP FP detection; in the data active means inhibition above about 25%
sPLA2-III inh = Inhibits HGIII-sPLA2 liposome hydrolysis, primary screen; inhibition, % at 12.2 µM; Q9NZ20; hit rate 0.56% among 370,000; QFRET BODIPY PC-A2 liposome hydrolysis, fluorescence;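 active means inhibition above mean plus 3 SD of compounds lying within the high and low control bounds, cut at about 19% in these data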
MsrA conf = bovine MsrA inhibition, confirmed. inhibition, % at 15.5 µM. hit rate 41% among 2,300. shares compounds with MsrA inhibitor. purified bovine MsrA, absorbance read-out. AID 651822;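 further: coupled to thioredoxin reductase with NADPH and selenocystamine and DMSO as substrate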
sPLA2 confirm = human GIII-sPLA2 inhibition, confirmation; shares compounds with sPLA2-III inh; recombinant hGIII-sPLA2, BODIPY PC-A2 QFRET fluorescence; inhibition, % at 12.2 µM; hit rate 34% among 2,000;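 active means mean inhibition across triplicates above the hit cutoff set in the earlier primary screen, cut at about 19% in these data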
535nm interf = optically interferes with 535nm fluorescence in sPLA2 counter-screen. shares compounds with sPLA2-III inh. BODIPY FL product fluorescence interference, QFRET. inhibition, % at 12.2 µM. hit rate 8.5% among 2,000;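 active means average inhibition above the solvent-only control mean plus 3 SD, cut at about 6% in these data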
BODIPY interf DR = interferes with 535nm fluorescence in dose response counter-screen. AID 743455. IC50, µM. 240 tested, under 10 active. shares compounds with sPLA2-III inh. BODIPY FL product fluorescence interference, cell-free;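 active means IC50 at or below 10 µM; inactive means IC50 above 10 µM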
NR1D1 mod conf = Rev-erb alpha (human) modulation, hit confirmation | activation, % at 25 µM | hit rate 61% among 3,000 | shares compounds with Rev-erbA mod | Rev-erb alpha FITC-DNA binding, fluorescence polarization, 90 min;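 active means activation at or above a set limit, or at least 3 SD above the negative control mean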
RORg counter = RORgamma DNA-binding activity, dose-response counter-screen | shares compounds with Rev-erbA mod | purified RORgamma protein-FITC-DNA binding, fluorescence polarization | IC50, µM | hit rate 8% among 910;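 active means Compounds whose fitted half-maximal concentration for disrupting protein-DNA binding is below 10 micromolar; the record names Rev-erb in its text, so the target is in doubt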
Each line names hits and unclear results; the compound was inactive in the other large screens (follow-up assays come after a bar, where shown). Unless noted, no stated cut-off is given here; in the data, active means inhibition above about 4.5%; inactive means the rest.

Cc1cc2c(cc1C)N(C(=O)CSc1nncn1C)C(C)(C)c1ssc(=S)c1-2	sPLA2-III inh 34 | sPLA2 confirm inactive | 535nm interf inactive
CCOc1ccc(NC(=O)NNC(=O)c2ccc3ccccc3c2O)cc1	sPLA2-III inh 21 | sPLA2 confirm 24 | 535nm interf inactive
CC(=O)OC(C)OC(=O)C(C)c1ccc(-c2ccccc2)c(F)c1 (stereo not drawn)	none (no result: ARFGAP1 inh, bovine MsrA act, MsrA inhibitor, ASAP1 GAP inh, sPLA2-III inh)
O=C(c1c(F)cccc1F)N1CCC(Oc2cccnc2)CC1	none (no result: ARFGAP1 inh, bovine MsrA act, MsrA inhibitor, ASAP1 GAP inh)
COc1cccc(N=Cc2c(O)n(-c3cccc(C)n3)c(=O)c3ccccc23)c1	none
COc1ccc(C=C2NC(=S)NC2=O)cc1	sPLA2-III inh 25.1 | sPLA2 confirm inactive | 535nm interf inactive
CC1S/C(=N/N=C/c2ccco2)NC1=O (stereo not drawn)	none
Cc1ccc(S(=O)(=O)N2[C@@H](CO)CO[C@H]2CC(=O)c2ccc(F)cc2)cc1	none (no result: bovine MsrA act)
O=C1CCCN1c1nccs1	sPLA2-III inh 20 | sPLA2 confirm inactive | 535nm interf inactive
NC(N)=NC(=S)Nc1ccc(Cl)cc1	sPLA2-III inh 21 | sPLA2 confirm inactive | 535nm interf inactive
COc1ccc(CNc2c(C(=O)O)cnc3c2cnn3C)cc1	none
OC[C@@H]1CN(Cc2ccncc2)C[C@H](n2cnc3c(NC4CCCC4)ncnc32)O1	sPLA2-III inh 21.2 | sPLA2 confirm inactive | 535nm interf inactive
CC(C)Oc1ccc(CC(=O)NNC(=S)Nc2ccccc2)cc1	sPLA2-III inh 29 | sPLA2 confirm 30 | 535nm interf inactive | BODIPY interf DR inactive
Cc1noc(C)c1COc1ccccc1C(=O)N1CCN(S(=O)(=O)c2ccc(C(C)C)cc2)CC1	none
CCOC(=O)C1(C)CCCN1C(=O)c1ccc(C(F)(F)F)nc1C (stereo not drawn)	none
COC(=O)N/N=C/c1ccc(-c2ccc(C)c(Cl)c2)o1	none
O=C1CSC(=Nc2ccc(O)cc2)N1c1ccc(O)cc1	none
COc1ccc(OCc2nnc(SCC(=O)NC3CC4CCC3C4)o2)cc1 (stereo not drawn)	none
O=C(NCc1cccc(Cl)c1)O[C@H]1CC[C@@]23CCCN2C(=O)CCC[C@H]3C1	none (no result: ARFGAP1 inh, bovine MsrA act, MsrA inhibitor, ASAP1 GAP inh)
COc1c(C=O)c2c(c(OC)c1OC)-c1ccc(OC)c(=O)cc1C(NC(C)=O)CC2 (stereo not drawn)	none
COc1ccc(NC(=S)Nc2ccc3nccnc3c2)cc1	sPLA2-III inh 23 | sPLA2 confirm inactive | 535nm interf inactive
Cc1cnc(C)c(Nc2nc(C(N)Cc3ccc(Cl)cc3)cs2)n1 (stereo not drawn)	sPLA2-III inh 25 | sPLA2 confirm inactive | 535nm interf inactive
COc1ccc(NC(=O)NNC(=O)c2ccc3ccccc3c2O)c(OC)c1	sPLA2-III inh 32 | sPLA2 confirm 34 | 535nm interf inactive | BODIPY interf DR inactive
COc1ccccc1OCC(=O)Nn1c(=S)[nH]c2ncccc2c1=O	sPLA2-III inh 24 | sPLA2 confirm inactive | 535nm interf inactive
C=CCNC(=O)CNS(=O)(=O)c1ccc(F)cc1	sPLA2-III inh 20 | sPLA2 confirm inactive | 535nm interf inactive
CSc1ccc(CNc2ccc(C)cc2)cc1	sPLA2-III inh 22.1 | sPLA2 confirm inactive | 535nm interf inactive
COc1ccc(CCNC(=O)c2cnn3c(C(F)F)cc(C)nc23)cc1OC	sPLA2-III inh 20 | sPLA2 confirm inactive | 535nm interf inactive
COc1cccc(-c2ccc(-c3noc(-c4ccccc4F)n3)c(OC)n2)c1	none
CC(=O)Nc1ccc(OCC(C)CN2CCC(C(O)(c3ccccc3)c3ccccc3)CC2)cc1 (stereo not drawn)	none (no result: ARFGAP1 inh, bovine MsrA act, MsrA inhibitor, ASAP1 GAP inh)
CCCCCCCCNC(=O)c1cccnc1SCC(=O)Nc1ccc(OC)cc1OC	sPLA2-III inh 22 | sPLA2 confirm inactive | 535nm interf inactive
COc1cc(S(N)(=O)=O)c(OC)cc1N	none
N#CC(C(=S)Nc1ccccc1)c1nc2ccccc2[nH]1 (stereo not drawn)	sPLA2-III inh 28 | sPLA2 confirm inactive | 535nm interf 7.4
CCOC(=O)c1sc(NC(=O)CSc2nc(C)cc(C)n2)c(C#N)c1C	none
O=C(COC(=O)c1nc(Cl)ccc1Cl)NCc1ccc(Cl)cc1Cl	none
CCCc1nnc2n1N=C(c1ccc(OC)c(OC)c1)CS2	sPLA2-III inh 20 | sPLA2 confirm inactive | 535nm interf inactive
CCN1C(=NCCCOC(C)C)N[C@@H](c2ccccc2)[C@H](C(=O)OC)[C@H]1C	sPLA2-III inh 19.2 | sPLA2 confirm inactive | 535nm interf inactive
CCN=c1scc(C)n1/N=C/c1ccc(O)c(O)c1O	sPLA2-III inh 22 | sPLA2 confirm 24 | 535nm interf inactive
Cc1cccc2c1N(CCCOc1ccccc1)C(=O)C2=O	sPLA2-III inh 21 | sPLA2 confirm inactive | 535nm interf inactive
C=CCOc1ccc(/C=N/NC(=O)c2cc3c(OC)cc(OC)cc3[nH]2)cc1	none
O=C(Cn1nnc(-c2ccncc2)n1)Nc1ccc(Cl)cc1	none (no result: ARFGAP1 inh, bovine MsrA act, MsrA inhibitor, ASAP1 GAP inh)
O=c1oc2ccccc2c(NC(c2ccccc2)c2ccccc2)c1[N+](=O)[O-]	Rev-erbA mod 39, MsrA inhibitor 62 | MsrA conf 56 | NR1D1 mod conf 60 | RORg counter inactive
NC(=O)c1ccc(-c2ccc(N3C(c4ccsc4)=Cc4ccc(F)cc4C3CC(=O)c3ccco3)cc2)cc1 (stereo not drawn)	sPLA2-III inh 26 | sPLA2 confirm inactive | 535nm interf inactive
Cc1ccc(-c2sc(C(=O)NN)c(C)c2C#N)cc1	sPLA2-III inh 24.2 | sPLA2 confirm inactive | 535nm interf inactive
Cc1cccc(-n2c(SCN3C(=O)c4ccccc4C3=O)nc3ccccc3c2=O)c1	none (no result: bovine MsrA act)
COc1cccc(NC(=O)c2cc(-c3cccnc3)nc3c(Cl)cccc23)c1	none
Cc1cc(NC(=O)c2ccccc2)n(C)n1	none
